Results on eight compounds are retold here after ChEMBL document CHEMBL1148016, “Synthesis of 1,3-diphenyl-2-propen-1-one derivatives and evaluation of their biological activities” (Bioorg Med Chem, 2007).

Usually IC50 stands for the concentration that gives 50% inhibition.

Assay [1] is described as follows: DPPH radical scavenging activity. The assay is classed as functional. In outline:
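Compound mixed with 0.1 mM acetic acid buffer and warmed to 25 °C for 5 min, then 0.2 mM DPPH in ethanol added. Absorbance read at 517 nm after 30 min. Scavenging rate (%) = {1 − (A − C)/B} × 100, with sample, colour-contrast and blank absorbances. 50% scavenging concentration calculated from the scavenging rate.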

The next assay relates to Microglia. The assay can be described thus: Suppression of LPS-induced NO production in Sprague-Dawley rat microglia after 24 hrs. The assay is classed as functional, cell-based. In outline:
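Primary microglia from postnatal day-1 Sprague–Dawley rat cortex, grown 10–14 days in MEM/10% FBS, detached by shaking and replated. Cells given LPS 1 µg/mL with compound (1, 5, 10, 20 µM) for 24 h at 37 °C. Supernatant nitrite measured by Griess reaction at 540 nm. Three independent experiments in triplicate.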

Assay [2] has as its system Cortical neurone. The assay can be described thus: Inhibition of glutamate-induced neurotoxicity in mouse cortical neurons assessed as cell death at 5 uM after 24 hrs relative to NMDA. The assay is classed as functional. In a few lines:
(§1)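 Mixed cortical neuron/glia cultures from fetal day-15 mouse cortex, on poly-D-lysine/laminin. Cytosine arabinoside 10 uM from DIV 6. Cultures exposed in serum-free MEM to 60 µM glutamate plus compound for 24 h at 37 °C. Viability by WST-1 (1:10, 2 h, 37 °C), read at 450 nm with 650 nm reference and normalized to untreated wells. Three independent experiments in triplicate.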

Assay [3] relates to Cortical neurone. The assay can be described thus: Inhibition of glutamate-induced neurotoxicity in mouse cortical neurons assessed as cell death at 10 uM after 24 hrs relative to NMDA. The assay is classed as functional. In outline:
as §1

Active and inactive are the calls of the source. The rule behind the calls is not given here.

`COc1cc(/C=C/C(=O)c2ccc(C(F)(F)F)cc2)ccc1O` registered an IC50 in assay [1] of 43.8 µM. The result in the assay with Microglia was Active.
`COc1cc(/C=C/C(=O)c2cc(F)c(F)c(F)c2)ccc1O`: the result in the assay on Cortical neurone [2], with Cortical neurone [3] and in the assay on Microglia was Active. The compound also had an IC50 in assay [1] of 53.2 µM.
`COc1cc(/C=C/C(=O)c2ccc([Si](C)(C)C)cc2)ccc1O`: the IC50 in assay [1] turned out to be 52.8 µM. In addition, the result with Microglia was Active.
The like results for `COc1cc(/C=C/C(=O)c2ccc(OC)c(F)c2)ccc1O` were, in that order, 52.5 µM and “Active”.
In turn, `COc1cc(/C=C/C=O)ccc1O` [CONIFERYL ALDEHYDE] gave an IC50 in assay [1] of 64.6 µM.
Turning to `COc1cc(/C=C/C(=O)c2c(O)c3ccccc3oc2=O)ccc1O`, the result with Cortical neurone [2], in the assay on Cortical neurone [3] and in the assay with Microglia was Active. In assay [1], this compound had an IC50 of 52.5 µM.
`COc1cc(/C=C/C(=O)c2c(O)c3ccccc3oc2=O)ccc1O[Si](C)(C)C(C)(C)C` returned a half-inhibitory concentration (IC50) in assay [1] of 45.5 µM. Besides, the result with Microglia was Active.
As for `COc1cc(/C=C/C(=O)c2ccc3c(c2)OCO3)ccc1O`, the result in the assay on Cortical neurone [2], in the assay on Cortical neurone [3] and in the assay with Microglia was Active. The same compound returned an IC50 in assay [1] of 46 µM.
